TNF death inh – inhibitors of TNF-alpha induced necroptosis in Jurkat FADD-/- cells; AID 463075; Jurkat FADD-/- TNF necroptosis rescue, ATP luminescence, 24 h; 0 = TNF only, 100 = no-TNF cells; actives 0.068% (n = 220,000); activation (protection from cell death), % at 10 µM;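 active = activation, meaning protection from cell death, of at least 50% relative to plate controls; inactive = activation below 50%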;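 note: necroptosis triggered by 40 ng/mL TNF-alpha added together with compound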
zVAD death inh – blocks zVAD induced death of L929 cells; L929 zVAD necroptosis rescue, ATP luminescence, 24 h; with zVAD 60 µM; viability rescue, % at 10 µM; actives 0.38% (n = 220,000);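 active = activation, scaled between plate controls, above about 75%, limit read from the data; inactive = activation under that limit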
Mdm2 ligase inh – blocks human Mdm2 ubiquitin ligase activity; actives 0.11% (n = 210,000); signal enhancement, % at 5 µM; cell-based MDM2 ubiquitination luciferase reporter, 2 h; 0 = plate control, 100 = twice control, blank-subtracted;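 active = signal enhancement of 30% or more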;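 note: luminescence tracks abundance of the self-degrading MDM2-luciferase fusion protein; higher signal means inhibition of MDM2 E3 ligase activity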
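Assay system: stable mammalian line carrying autodegrading MDM2–luciferase fusion reporter; Input: 2000 cells in each well; Compound dosing: single-point 5 µM; Schedule: 2 h compound exposure at 37 °C; Signal: SteadyLite luciferase luminescence after 15 min room-temperature reagent incubation; Evaluation: % luminescence enhancement versus blank-corrected plate control mean; Benchmarks: plate controls and plate blanks.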
B2AR ag – human beta-2 adrenergic receptor agonism by FAP. P07550. Am2.2-beta2AR cells, FAP receptor internalization, flow cytometry. response, % (no concentration beside the values). actives 0.43% (n = 340,000);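 active = response above a set limit, near 3 SD of response in nonfluorescent compounds, cut at about 42% in these data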
Target sequence (P07550 whole entry, looked up): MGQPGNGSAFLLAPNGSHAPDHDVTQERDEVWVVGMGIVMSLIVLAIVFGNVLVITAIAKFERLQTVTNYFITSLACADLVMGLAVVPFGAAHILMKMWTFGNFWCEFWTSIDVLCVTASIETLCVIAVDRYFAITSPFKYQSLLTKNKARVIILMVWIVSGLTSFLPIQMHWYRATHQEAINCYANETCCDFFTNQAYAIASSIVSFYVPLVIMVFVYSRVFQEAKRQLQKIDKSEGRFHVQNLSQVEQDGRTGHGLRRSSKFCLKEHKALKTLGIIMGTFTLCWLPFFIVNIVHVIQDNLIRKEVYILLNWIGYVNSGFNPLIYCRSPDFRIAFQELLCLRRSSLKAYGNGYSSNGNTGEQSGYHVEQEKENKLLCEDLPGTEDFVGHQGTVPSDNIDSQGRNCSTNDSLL
Dynein cargo inh – blocks dynein driven cargo transport along microtubules | 3617.4 mouse cells, GR-EGFP nuclear translocation imaging; test concentration mostly 20 µM; stimulated with dexamethasone, 1 µM; stronger effect = lower value | z-score, hits read low | actives 0.47% (n = 220,000);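 active = plate z-score of nuclear minus cytoplasmic receptor signal below a set negative limit, without overly bright fluorescence or cell loss, cut at about -3.5 in these data, passing the limit was not always enough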;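 note: z-score of nuclear minus cytoplasmic ring GR-EGFP intensity difference per well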
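Buffer or medium – tet-free medium with charcoal-stripped serum · Signal – automated 10x imaging of fixed Hoechst-stained cells · Also added – dexamethasone agonist, 1.0 µM final, for 30 min · Incubation – induction 48 h, compound 1 h, agonist 30 min · Read-out – GR-EGFP nuclear translocation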
Numbers stand for hits; - = inactive; . = not tested or not shown. Only some compounds are listed: those with a hit (about 0.97% of all), similar ones and a draw of the others.

SMILES | TNF death inh | zVAD death inh | Mdm2 ligase inh | B2AR ag | Dynein cargo inh
Cc1ccc2cc(CCNS(=O)(=O)c3ccc(Br)cc3)c(=O)[nH]c2c1C | . | . | . | 55 | .
O=C1c2cccc3cccc(c23)C(=O)N1c1ccc2ncccc2c1 | - | - | - | 70 | -
CC(=O)NCC1COc2ccccc2O1 (stereo unspecified) | - | - | . | - | -
Cc1ccc(S(=O)(=O)ON2C(=O)c3ccccc3C2=O)c(C)c1 | - | - | - | - | -4.8
CNC[C@@H](Cc1ccccc1)NC[C@@H](CC1CCCCC1)NCCCc1ccccc1 | . | . | . | - | .
CCOC(=O)C1CCN(C(=S)Nc2cc(C)ccc2C)CC1 | - | - | 98.2 | - | -
COc1ccc(/C=C/C(=O)c2ccc[nH]2)c(OC)c1OC | - | - | - | - | -
O=[N+]([O-])c1ccc(S(=O)Cc2ccccc2)c([N+](=O)[O-])c1 (stereo unspecified) | . | . | . | 49 | .
O=[N+]([O-])c1c(Nc2ccc(O)cc2)cc(Cl)c2nonc12 | . | . | . | 80.9 | .
O=C(C=P(c1ccccc1)(c1ccccc1)c1ccccc1)c1ccccc1-c1ccccc1C(=O)C=P(c1ccccc1)(c1ccccc1)c1ccccc1 | . | . | . | 104 | .
CCO[C@H]1OC(C(=O)NCc2nc3ccccc3[nH]2)=C[C@@H](c2cn(C(C)=O)c3ccccc23)[C@@H]1CCCO | . | . | . | - | .
CCOC(=O)c1c(C)[nH]c(C(=O)COC(=O)/C=C/c2ccc(O)c(OC)c2)c1C | - | - | - | - | -
COc1ccc(OC)c(-c2csc(NC(=O)CSCc3c(C)noc3C)n2)c1 | . | . | . | - | .
Cc1ccc(-c2cc(-c3ccccc3)c3c(N)c(S(C)(=O)=O)sc3n2)cc1 | - | - | - | - | -
NC(=O)c1ccc(N=Cc2ccc([N+](=O)[O-])s2)cc1 | - | - | - | - | -4
CCOC(=O)c1c(C)[nH]c(C(=O)COC(=O)/C=C/c2ccc3c(c2)OCO3)c1C | - | - | - | 53.3 | -
O=C(/C=C/c1cn(-c2ccccc2)nc1-c1cccnc1)c1ccco1 | - | - | - | 81 | -
Cc1ccc(SCC(=O)N2N=CCC2c2ccccc2)cc1 (stereo unspecified) | 67.6 | - | - | - | -
Cn1nc(-c2ccccc2)cc1NC(=O)c1cccs1 | - | - | - | - | -
CC12CC3OC3CC1CCC1C2CCC2(C)C1CCC21OCCO1 (stereo unspecified) | . | . | . | 75.9 | .
CC(SC#N)C(=O)C12CC3CC(CC(C3)C1)C2 (stereo unspecified) | - | - | - | - | -6.8
CCOc1ccc(/C=C2\SC(N3CCc4ccccc4C3)=NC2=O)cc1 | - | - | - | 67.7 | -
CC1CCN(CCCNC(=O)c2cc3c(=O)n(C)c4ccccc4c3n2C)CC1 | - | - | - | - | -
O=C(CSc1n[nH]c(-c2ccccc2Cl)n1)NC1CCCCC1 | . | . | . | - | .
O=C(Nc1ccc2cn[nH]c2c1)c1c(Cl)cccc1Cl | - | - | - | - | -
SMILES | TNF death inh | zVAD death inh | Mdm2 ligase inh | B2AR ag | Dynein cargo inh
Cc1cccc(/C=C/C(=O)c2ccc([N+](=O)[O-])o2)c1 | . | . | . | 86.8 | .
Nc1ccc(Nc2nc3ccccc3[nH]2)cc1 | . | . | . | - | .
Cc1cc([N+](=O)[O-])nn1Cc1ccccc1F | 95 | 91 | - | - | -
Cc1onc(-c2c(F)cccc2Cl)c1C(=O)N=C(N)N1CC(C)OC(C)C1 (stereo unspecified) | - | - | - | - | -
Cc1ccc(NC(=O)CCC2CC(C)(C)OC2=O)cc1 (stereo unspecified) | - | - | 31.2 | - | -
COCC1CCCN(C(=O)c2cc(COc3cncc(Cl)c3)on2)C1 (stereo unspecified) | . | . | . | - | .
CC(C)C(=O)Nc1cccc(C(=O)OCC(=O)c2ccc(Cl)cc2Cl)c1 | - | - | - | - | -
O=C(CSc1nnnn1-c1ccccc1)N1N=CCC1c1ccccc1 (stereo unspecified) | 96.8 | - | - | - | -
N#Cc1cc2c([nH]c1=S)CCCCCC2 | - | - | - | - | -
CCOc1ccc(-c2nn(-c3ccccc3)cc2/C=C2\SC(N)=NC2=O)cc1C | - | - | - | 58.6 | -
COc1ccc2c(c1)[nH]c1c(=O)n(/N=C/c3ccc(OC)c(COc4ccccn4)c3)cnc12 | - | - | - | - | -
NC(=O)NOCc1ccc(F)cc1Cl | - | - | - | - | -
CCOC(=O)C1CCN(S(=O)(=O)c2c(Cl)ccc3nonc23)CC1 | . | . | . | 79 | .
Cc1ccc(Nc2nc(N)nc(CSc3nc(C)cc(C)n3)n2)cc1 | - | - | - | - | -
Nc1ccc(Sc2ccc([N+](=O)[O-])cc2)cc1 | - | - | - | - | -
O=C(Nc1cccc(N2C(=O)C=CC2=O)c1)c1cccs1 | . | . | . | 52.8 | .
CC1CCCN(C(C(=O)Nc2ccc3c(c2)OCCO3)c2ccccc2)C1 (stereo unspecified) | - | - | - | - | -
CC(=O)Cc1nsc(NC(=O)c2ccc(F)cc2)n1 | - | - | - | - | -
O=C(/C=C/c1cccs1)c1cc(Br)ccc1OC(=O)N1CCOCC1 | - | . | - | - | -4.91
CNc1ccc(Br)cc(C(=O)/C=C/c2cc(OC)ccc2OC)c1=O | - | - | - | - | -4.14
COc1ccc(-c2nn(-c3ccccc3)cc2/C=C/C(=O)N2CCN(c3ccccn3)CC2)cc1 | - | - | - | 55.4 | -
O=C1C(NS(=O)(=O)c2ccc(Cl)cc2)=C(N2CCCCC2)C(=O)c2ccccc21 | - | - | - | - | -
CC(C)COc1ccc(-c2nnc(-c3ccco3)o2)cc1 | - | - | - | - | -
CSC1=NSC2=NC(=O)/C(=C\c3ccc(OC(=O)c4ccco4)cc3)C(=N)N12 | . | . | . | 43 | .
O=C(NCc1ccco1)c1ccc(N2CCOCC2)c([N+](=O)[O-])c1 | - | - | - | - | -
